Converted amounts (≈) assume the structure as drawn.
Tests used:
[1] = Lipophilicity, log kw in dioxane aqueous system at pH 3.5; type: physicochemical; settings: buffer
Summary of the method: (§1)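 RP-HPLC on an octadecyl silica column (150 × 4.6 mm, 5 µm) at 22 ± 1 °C, flow 1.0 mL min⁻¹, UV detection at 254 nm. Mobile phase was methanol, acetonitrile or dioxane with water and 0.01 M phosphate buffer pH 3.5 containing 0.05 M DEA. log k_W was extrapolated to pure water by regression.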

[2] = Lipophilicity, log kw in acetonitrile aqueous system at pH 3.5; type: physicochemical; summary of the method: as §1
[3] = Lipophilicity, log kw in methanol aqueous system at pH 3.5; type: physicochemical; summary of the method: as §1
[4] = Antiproliferative activity against human skin fibroblast assessed as cell viability at 1 uM by MTT assay; type: cell-based; settings: human skin fibroblasts, read-out: Activity
Summary of the method: (§2)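 Log-phase cells, kept in supplemented RPMI 1640 (HSF in DMEM/10% FBS) at 37 °C, 5% CO2, were exposed 24 h to 1, 50 or 100 µM compound from DMSO. They were washed, given 0.5 mg/mL MTT in HEPES buffer pH 7.4 for 45 min at 37 °C, and formazan was dissolved in DMSO and read at 570 nm. Values are % viability versus control from three independent measurements.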

[5] = Antiproliferative activity against human skin fibroblast assessed as cell viability at 50 uM by MTT assay; type: cell-based; settings: human skin fibroblasts, read-out: Activity
Summary of the method: (§3)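 MTT viability assay on primary human skin fibroblasts grown in DMEM with 10% FBS and penicillin/streptomycin. Compounds were dissolved in DMSO and given at 1, 50 or 100 µM for 24 h. Cells were washed in HEPES-buffered medium (pH 7.4) and then given MTT 0.5 mg mL⁻¹ for 45 min at 37 °C. Formazan was dissolved in DMSO and read at 570 nm. Viability is % of control; three independent measurements.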

[6] = Antiproliferative activity against human skin fibroblast assessed as cell viability at 100 uM by MTT assay; type: cell-based; settings: human skin fibroblasts, read-out: Activity; summary of the method: as §3
[7] = Antiproliferative activity against human RPMI cells assessed as cell viability at 1 uM by MTT assay; type: functional; settings: read-out: Activity; summary of the method: as §2
[8] = Antiproliferative activity against human RPMI cells assessed as cell viability at 50 uM by MTT assay; type: functional; settings: read-out: Activity; summary of the method: as §2
[9] = Antiproliferative activity against human RPMI cells assessed as cell viability at 100 uM by MTT assay; type: functional; settings: read-out: Activity; summary of the method: as §2
HeLa [10] = test: Antiproliferative activity against human HeLa cells assessed as cell viability at 1 uM by MTT assay; type: functional; settings: read-out: Activity; summary of the method: as §2
HeLa [11] = test: Antiproliferative activity against human HeLa cells assessed as cell viability at 50 uM by MTT assay; type: functional; settings: read-out: Activity; summary of the method: as §2
HeLa [12] = test: Antiproliferative activity against human HeLa cells assessed as cell viability at 100 uM by MTT assay; type: functional; settings: read-out: Activity; summary of the method: as §2
Staphylococcus aureus [13] = test: Antimicrobial activity against Staphylococcus aureus ATCC 25923 after 24 hrs by microdilution assay; type: functional; settings: ATCC 25923, 24 h
Pseudomonas aeruginosa [14] = test: Antimicrobial activity against Pseudomonas aeruginosa ATCC 27853 after 24 hrs by microdilution assay; type: functional; settings: ATCC 27853, 24 h
Pseudomonas aeruginosa [15] = test: Antimicrobial activity against Pseudomonas aeruginosa ATCC 27853 at 200 ug/mL by disc-diffusion method; type: functional; settings: read-out: IZ
Summary of the method: (§4)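 Kirby–Bauer disc diffusion: 5 mm paper discs soaked in compound solution in DMSO (100 or 200 µg/mL; reference drugs 200 µg/mL) and laid on inoculated Mueller-Hinton agar (bacteria) or Sabouraud agar (C. albicans, Aspergillus). DMSO discs were the control. Plates ran 24 h at 35 °C. Inhibition zone diameter was scored 0–10 mm R, 11–16 mm I, 17–25 mm S; triplicate.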

Proteus vulgaris [16] = test: Antimicrobial activity against Proteus vulgaris at 100 ug/mL by disc-diffusion method; type: functional; settings: read-out: IZ; summary of the method: as §4
Proteus vulgaris [17] = test: Antimicrobial activity against Proteus vulgaris at 200 ug/mL by disc-diffusion method; type: functional; settings: read-out: IZ; summary of the method: as §4
Klebsiella pneumoniae [18] = test: Antimicrobial activity against Klebsiella pneumoniae at 100 ug/mL by disc-diffusion method; type: functional; settings: read-out: IZ; summary of the method: as §4
Klebsiella pneumoniae [19] = test: Antimicrobial activity against Klebsiella pneumoniae at 200 ug/mL by disc-diffusion method; type: functional; settings: read-out: IZ; summary of the method: as §4
Klebsiella aerogenes [20] = test: Antimicrobial activity against Enterobacter aerogenes at 100 ug/mL by disc-diffusion method; type: functional; settings: read-out: IZ; summary of the method: as §4
Klebsiella aerogenes [21] = test: Antimicrobial activity against Enterobacter aerogenes at 200 ug/mL by disc-diffusion method; type: functional; settings: read-out: IZ; summary of the method: as §4
Staphylococcus aureus [22] = test: Antimicrobial activity against Staphylococcus aureus ATCC 25923 at 100 ug/mL by disc-diffusion method; type: functional; settings: read-out: IZ; summary of the method: as §4
Staphylococcus aureus [23] = test: Antimicrobial activity against Staphylococcus aureus ATCC 25923 at 200 ug/mL by disc-diffusion method; type: functional; settings: read-out: IZ; summary of the method: as §4
[24] = system: Staphylococcus epidermidis; test: Antimicrobial activity against Staphylococcus epidermidis at 100 ug/mL by disc-diffusion method; type: functional; settings: read-out: IZ; summary of the method: as §4
[25] = system: Staphylococcus epidermidis; test: Antimicrobial activity against Staphylococcus epidermidis at 200 ug/mL by disc-diffusion method; type: functional; settings: read-out: IZ; summary of the method: as §4
Streptococcus pyogenes [26] = test: Antimicrobial activity against Streptococcus pyogenes at 100 ug/mL by disc-diffusion method; type: functional; settings: read-out: IZ; summary of the method: as §4
Streptococcus pyogenes [27] = test: Antimicrobial activity against Streptococcus pyogenes at 200 ug/mL by disc-diffusion method; type: functional; settings: read-out: IZ; summary of the method: as §4
Streptococcus agalactiae [28] = test: Antimicrobial activity against Streptococcus agalactiae at 100 ug/mL by disc-diffusion method; type: functional; settings: read-out: IZ; summary of the method: as §4
Streptococcus agalactiae [29] = test: Antimicrobial activity against Streptococcus agalactiae at 200 ug/mL by disc-diffusion method; type: functional; settings: read-out: IZ; summary of the method: as §4
Candida albicans [30] = test: Antimicrobial activity against Candida albicans ATCC 10231 at 100 ug/mL by disc-diffusion method; type: functional; settings: read-out: IZ; summary of the method: as §4
Candida albicans [31] = test: Antimicrobial activity against Candida albicans ATCC 10231 at 200 ug/mL by disc-diffusion method; type: functional; settings: read-out: IZ; summary of the method: as §4
Aspergillus sp. [32] = test: Antimicrobial activity against Aspergillus sp. at 100 ug/mL by disc-diffusion method; type: functional; settings: read-out: IZ; summary of the method: as §4
Aspergillus sp. [33] = test: Antimicrobial activity against Aspergillus sp. at 200 ug/mL by disc-diffusion method; type: functional; settings: read-out: IZ; summary of the method: as §4
Escherichia coli [34] = test: Antimicrobial activity against Escherichia coli ATCC 25922 at 100 ug/mL by disc-diffusion method; type: functional; settings: read-out: IZ; summary of the method: as §4
Escherichia coli [35] = test: Antimicrobial activity against Escherichia coli ATCC 25922 at 200 ug/mL by disc-diffusion method; type: functional; settings: read-out: IZ; summary of the method: as §4
Pseudomonas aeruginosa [36] = test: Antimicrobial activity against Pseudomonas aeruginosa ATCC 27853 at 100 ug/mL by disc-diffusion method; type: functional; settings: read-out: IZ; summary of the method: as §4

## Clc1ccc(N2CCn3cnnc32)cc1Cl
[1]
  logKw: 2.49
[2]
  logKw: 2.11
[3]
  logKw: 2.92

## Clc1ccc(N2CCn3cnnc32)cc1
[1]
  logKw: 1.89
[2]
  logKw: 2.7
[3]
  logKw: 2.19
[4]
  viability at 1 µM: 101%
[5]
  viability at 50 µM: 90.9%
[6]
  viability at 100 µM: 90.7%
[7]
  viability at 1 µM: 104%
[8]
  viability at 50 µM: 96.9%
[9]
  viability at 100 µM: 87.5%
HeLa [10]
  viability at 1 µM: 77.9%
HeLa [11]
  viability at 50 µM: 67.6%
HeLa [12]
  viability at 100 µM: 68.4%

## O=C(N[C@H](CO)[C@H](O)c1ccc([N+](=O)[O-])cc1)C(Cl)Cl [CHLORAMPHENICOL]
Staphylococcus aureus [13]
  MIC: 12.4 µM (≈ 4.01 µg/mL)
Pseudomonas aeruginosa [14]
  MIC: > 387 µM

## Clc1ccc(OCc2nnc3n2CCN3c2ccc(Cl)cc2)cc1
[1]
  logKw: 3.41
[2]
  logKw: 3.23
[3]
  logKw: 4.38
[4]
  viability at 1 µM: 88.7%
[5]
  viability at 50 µM: 63.8%
[6]
  viability at 100 µM: 16.2%
[7]
  viability at 1 µM: 60.1%
[8]
  viability at 50 µM: 34.5%
[9]
  viability at 100 µM: 34%
HeLa [10]
  viability at 1 µM: 63.2%
HeLa [11]
  viability at 50 µM: 56.3%
HeLa [12]
  viability at 100 µM: 52.4%

## Cc1cc(Cl)ccc1OCc1nnc2n1CCN2c1ccc(Cl)cc1
[1]
  logKw: 3.87
[2]
  logKw: 3.7
[3]
  logKw: 4.61
[4]
  viability at 1 µM: 79.5%
[5]
  viability at 50 µM: 74%
[6]
  viability at 100 µM: 71%
[7]
  viability at 1 µM: 46.4%
[8]
  viability at 50 µM: 32.4%
[9]
  viability at 100 µM: 31.1%
HeLa [10]
  viability at 1 µM: 92.1%
HeLa [11]
  viability at 50 µM: 71.8%
HeLa [12]
  viability at 100 µM: 71%

## Cc1ccc(N2CCn3c(COc4ccc(Cl)cc4C)nnc32)cc1
Pseudomonas aeruginosa [15]
  zone of inhibition at 200 µg/mL: 0 mm
Proteus vulgaris [16]
  zone of inhibition at 100 µg/mL: 0 mm
Proteus vulgaris [17]
  zone of inhibition at 200 µg/mL: 0 mm
Klebsiella pneumoniae [18]
  zone of inhibition at 100 µg/mL: 0 mm
Klebsiella pneumoniae [19]
  zone of inhibition at 200 µg/mL: 0 mm
Klebsiella aerogenes [20]
  zone of inhibition at 100 µg/mL: 0 mm
Klebsiella aerogenes [21]
  zone of inhibition at 200 µg/mL: 0 mm
Staphylococcus aureus [22]
  zone of inhibition at 100 µg/mL: 11 mm
Staphylococcus aureus [23]
  zone of inhibition at 200 µg/mL: 17 mm
[24]
  zone of inhibition at 100 µg/mL: 11 mm
[25]
  zone of inhibition at 200 µg/mL: 17 mm
Streptococcus pyogenes [26]
  zone of inhibition at 100 µg/mL: 0 mm
Streptococcus pyogenes [27]
  zone of inhibition at 200 µg/mL: 0 mm
Streptococcus agalactiae [28]
  zone of inhibition at 100 µg/mL: 0 mm
Streptococcus agalactiae [29]
  zone of inhibition at 200 µg/mL: 0 mm
Candida albicans [30]
  zone of inhibition at 100 µg/mL: 0 mm
Candida albicans [31]
  zone of inhibition at 200 µg/mL: 0 mm
Aspergillus sp. [32]
  zone of inhibition at 100 µg/mL: 0 mm
Aspergillus sp. [33]
  zone of inhibition at 200 µg/mL: 0 mm
Staphylococcus aureus [13]
  MIC: 44 µM (≈ 15.6 µg/mL)
[1]
  logKw: 1.1
[2]
  logKw: 1
[3]
  logKw: 1.58
[4]
  viability at 1 µM: 74.9%
[5]
  viability at 50 µM: 56.9%
[6]
  viability at 100 µM: 62.1%
[7]
  viability at 1 µM: 85.5%
[8]
  viability at 50 µM: 27.7%
[9]
  viability at 100 µM: 25.4%
HeLa [10]
  viability at 1 µM: 95.1%
HeLa [11]
  viability at 50 µM: 75.2%
HeLa [12]
  viability at 100 µM: 75.6%
Escherichia coli [34]
  zone of inhibition at 100 µg/mL: 0 mm
Escherichia coli [35]
  zone of inhibition at 200 µg/mL: 0 mm
Pseudomonas aeruginosa [36]
  zone of inhibition at 100 µg/mL: 0 mm

## c1ccc(N2CCn3cnnc32)cc1
[1]
  logKw: 1.16
[2]
  logKw: 1.37
[3]
  logKw: 1.62
[4]
  viability at 1 µM: 97.6%
[5]
  viability at 50 µM: 89.5%
[6]
  viability at 100 µM: 85.6%
[7]
  viability at 1 µM: 99.3%
[8]
  viability at 50 µM: 102%
[9]
  viability at 100 µM: 97.6%
HeLa [10]
  viability at 1 µM: 73.2%
HeLa [11]
  viability at 50 µM: 75.4%
HeLa [12]
  viability at 100 µM: 72.8%
